From ChEMBL document CHEMBL3098105, “7,7'-Diazaindirubin--a small molecule inhibitor of casein kinase 2 in vitro and in cells” (Bioorg Med Chem, 2014)

How the values were obtained:
[1] = target: Proto-oncogene tyrosine-protein kinase ROS (Homo sapiens) (UniProt P08922); assay: Inhibition of human Ros assessed as residual activity at 1 uM relative to control
[2] = target: Protein-tyrosine kinase 6 (Homo sapiens) (UniProt Q13882); assay: Inhibition of human BRK assessed as residual activity at 1 uM relative to control
[3] = tested on: K562; assay: Antiproliferative activity against human K562 cells after 3 days by sulforhodamine B assay; format: functional; details: K562, 72 h
Summary of the method: (§1)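 Tested in the NCI 60 cell line panel. GI50 is the concentration giving 50% inhibition of cell growth, and values are the mean of two series of tests.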

[4] = target: Ephrin type-A receptor 8 (Homo sapiens) (UniProt P29322); assay: Inhibition of human EphA8 assessed as residual activity at 1 uM relative to control
[5] = target: Receptor-type tyrosine-protein kinase FLT3 (Homo sapiens) (UniProt P36888); assay: Inhibition of FLT3 (unknown origin) assessed as residual activity at 1 uM relative to control
[6] = target: Serine/threonine-protein kinase D2 (Homo sapiens) (UniProt Q9BZL6); assay: Inhibition of human PKD2 assessed as residual activity at 1 uM relative to control
[7] = tested on: PC-3; assay: Antiproliferative activity against human PC3 cells after 3 days by sulforhodamine B assay; format: functional; details: PC-3, 72 h; summary of the method: as §1
[8] = target: Dual specificity protein kinase CLK2 (Homo sapiens) (UniProt P49760); assay: Inhibition of human CLK2 assessed as residual activity at 1 uM relative to control
[9] = target: Protein-tyrosine kinase 2-beta (Homo sapiens) (UniProt Q14289); assay: Inhibition of human Pyk2 assessed as residual activity at 1 uM relative to control
[10] = tested on: MCF7; assay: Cell cycle arrest in human MCF7 cells assessed as accumulation at G2/M phase at 0.25 uM after 24 hrs using propidium iodide staining by FACS analysis (reference value: 22.13%); format: functional
[11] = target: Homeodomain-interacting protein kinase 1 (Homo sapiens) (UniProt Q86Z02); assay: Inhibition of human HIPK1 assessed as residual activity at 1 uM relative to control
[12] = target: Tyrosine-protein kinase Fgr (Homo sapiens) (UniProt P09769); assay: Inhibition of FGR (unknown origin) assessed as residual activity at 1 uM relative to control
[13] = target: Serine/threonine-protein kinase WNK3 (Homo sapiens) (UniProt Q9BYP7); assay: Inhibition of human WNK3 assessed as residual activity at 1 uM relative to control
[14] = tested on: SW-620; assay: Antiproliferative activity against human SW620 cells after 3 days by sulforhodamine B assay; format: functional; details: SW-620, 72 h
[15] = tested on: UACC-62; assay: Antiproliferative activity against human UACC62 cells after 3 days by sulforhodamine B assay; format: functional; details: UACC-62, 72 h
[16] = target: Tyrosine-protein kinase JAK3 (Homo sapiens) (UniProt P52333); assay: Inhibition of human JAK3 assessed as residual activity at 1 uM relative to control
[17] = target: Mitogen-activated protein kinase kinase kinase 5 (Homo sapiens) (UniProt Q99683); assay: Inhibition of human ASK1 assessed as residual activity at 1 uM relative to control
[18] = target: RAC-gamma serine/threonine-protein kinase (Homo sapiens) (UniProt Q9Y243); assay: Inhibition of human PKBgamma assessed as residual activity at 1 uM relative to control
[19] = target: Glycogen synthase kinase-3 beta (Homo sapiens) (UniProt P49841); assay: Inhibition of human GSK3beta assessed as residual activity at 1 uM relative to control
[20] = target: Cyclin-dependent kinase 4/cyclin D1 (Homo sapiens) (UniProt P11802+P24385); assay: Inhibition of CDK4/CycD1 (unknown origin) assessed as residual activity at 1 uM relative to control; format: protein-complex assay
[21] = target: T1, Aurora kinase A (Homo sapiens) (UniProt O14965); assay: Inhibition of Aurora-A (unknown origin) assessed as residual activity at 10 uM relative to control
T1 sequence (whole entry): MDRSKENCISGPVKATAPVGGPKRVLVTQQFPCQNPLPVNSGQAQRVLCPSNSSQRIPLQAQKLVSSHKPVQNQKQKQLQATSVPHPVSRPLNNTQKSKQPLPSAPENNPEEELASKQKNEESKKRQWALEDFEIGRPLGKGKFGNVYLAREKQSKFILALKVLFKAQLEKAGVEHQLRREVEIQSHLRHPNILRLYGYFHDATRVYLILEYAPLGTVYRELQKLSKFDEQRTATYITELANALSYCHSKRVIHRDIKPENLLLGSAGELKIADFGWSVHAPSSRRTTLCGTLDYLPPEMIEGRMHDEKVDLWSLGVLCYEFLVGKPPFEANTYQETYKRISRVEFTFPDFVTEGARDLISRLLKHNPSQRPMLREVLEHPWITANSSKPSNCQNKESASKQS

[22] = target: Serine/threonine-protein kinase TBK1 (Homo sapiens) (UniProt Q9UHD2); assay: Inhibition of human TBK1 assessed as residual activity at 1 uM relative to control
[23] = target: BDNF/NT-3 growth factors receptor (Homo sapiens) (UniProt Q16620); assay: Inhibition of human TrkB assessed as residual activity at 1 uM relative to control
[24] = target: Inhibitor of nuclear factor kappa-B kinase subunit beta (Homo sapiens) (UniProt O14920); assay: Inhibition of human IKKbeta assessed as residual activity at 1 uM relative to control
[25] = target: Eukaryotic elongation factor 2 kinase (Homo sapiens) (UniProt O00418); assay: Inhibition of human eEF-2K assessed as residual activity at 1 uM relative to control
[26] = target: Ephrin type-B receptor 4 (Homo sapiens) (UniProt P54760); assay: Inhibition of human EphB4 assessed as residual activity at 1 uM relative to control
[27] = tested on: MCF7; assay: Cell cycle arrest in human MCF7 cells assessed as accumulation at sub-G1 phase at 1 uM after 24 hrs using propidium iodide staining by FACS analysis (reference value: 0.17%); format: functional
[28] = tested on: SF-295; assay: Antiproliferative activity against human SF295 cells after 3 days by sulforhodamine B assay; format: functional; details: SF-295, 72 h; summary of the method: as §1
[29] = Antiproliferative activity against human SF539 cells after 3 days by sulforhodamine B assay; format: functional; details: SF-539, 72 h; summary of the method: as §1
[30] = target: Fibroblast growth factor receptor 4 (Homo sapiens) (UniProt P22455); assay: Inhibition of human FGFR4 assessed as residual activity at 1 uM relative to control
[31] = target: Fibroblast growth factor receptor 1 (Homo sapiens) (UniProt P11362); assay: Inhibition of human FGFR1 assessed as residual activity at 1 uM relative to control
[32] = target: Tyrosine-protein kinase CSK (Homo sapiens) (UniProt P41240); assay: Inhibition of human CSK assessed as residual activity at 1 uM relative to control
[33] = target: CDK2/Cyclin A2 (Homo sapiens) (UniProt P24941+P20248); assay: Inhibition of CDK2/CycA (unknown origin) assessed as residual activity at 1 uM relative to control; format: protein-complex assay

Chain of Eukaryotic elongation factor 2 kinase (Homo sapiens) (O00418 whole entry): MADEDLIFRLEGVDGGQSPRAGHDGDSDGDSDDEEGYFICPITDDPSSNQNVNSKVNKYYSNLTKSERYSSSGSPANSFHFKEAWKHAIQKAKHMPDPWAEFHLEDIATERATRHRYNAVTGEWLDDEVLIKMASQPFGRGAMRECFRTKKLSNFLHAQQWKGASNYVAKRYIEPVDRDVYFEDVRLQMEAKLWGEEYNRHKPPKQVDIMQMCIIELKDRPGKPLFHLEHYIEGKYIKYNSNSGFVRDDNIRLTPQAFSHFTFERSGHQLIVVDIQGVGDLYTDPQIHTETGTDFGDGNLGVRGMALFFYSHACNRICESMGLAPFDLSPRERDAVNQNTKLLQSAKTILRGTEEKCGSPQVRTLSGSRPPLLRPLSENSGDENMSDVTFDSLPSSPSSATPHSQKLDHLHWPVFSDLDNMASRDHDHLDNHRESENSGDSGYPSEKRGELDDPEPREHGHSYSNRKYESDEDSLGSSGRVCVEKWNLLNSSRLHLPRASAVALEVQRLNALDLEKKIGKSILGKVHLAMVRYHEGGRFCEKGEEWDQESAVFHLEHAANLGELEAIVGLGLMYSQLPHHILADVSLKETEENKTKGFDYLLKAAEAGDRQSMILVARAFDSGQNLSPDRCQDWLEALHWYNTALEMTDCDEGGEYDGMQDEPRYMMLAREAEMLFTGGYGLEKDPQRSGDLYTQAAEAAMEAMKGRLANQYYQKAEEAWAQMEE
Chain of RAC-gamma serine/threonine-protein kinase (Homo sapiens) (Q9Y243 whole entry): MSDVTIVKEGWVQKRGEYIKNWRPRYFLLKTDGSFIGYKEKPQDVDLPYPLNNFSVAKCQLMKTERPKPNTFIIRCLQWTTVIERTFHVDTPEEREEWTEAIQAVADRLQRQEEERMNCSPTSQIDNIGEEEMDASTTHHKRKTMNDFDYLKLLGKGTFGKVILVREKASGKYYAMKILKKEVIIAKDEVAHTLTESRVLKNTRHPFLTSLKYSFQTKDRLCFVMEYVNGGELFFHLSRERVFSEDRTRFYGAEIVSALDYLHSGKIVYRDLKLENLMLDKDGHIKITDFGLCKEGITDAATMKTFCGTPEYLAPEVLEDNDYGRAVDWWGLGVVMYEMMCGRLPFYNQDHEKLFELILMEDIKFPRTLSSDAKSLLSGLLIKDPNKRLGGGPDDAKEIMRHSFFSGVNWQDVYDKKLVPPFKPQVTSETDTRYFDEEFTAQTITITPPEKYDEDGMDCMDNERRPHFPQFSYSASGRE
Chain of Dual specificity protein kinase CLK2 (Homo sapiens) (P49760 whole entry, looked up): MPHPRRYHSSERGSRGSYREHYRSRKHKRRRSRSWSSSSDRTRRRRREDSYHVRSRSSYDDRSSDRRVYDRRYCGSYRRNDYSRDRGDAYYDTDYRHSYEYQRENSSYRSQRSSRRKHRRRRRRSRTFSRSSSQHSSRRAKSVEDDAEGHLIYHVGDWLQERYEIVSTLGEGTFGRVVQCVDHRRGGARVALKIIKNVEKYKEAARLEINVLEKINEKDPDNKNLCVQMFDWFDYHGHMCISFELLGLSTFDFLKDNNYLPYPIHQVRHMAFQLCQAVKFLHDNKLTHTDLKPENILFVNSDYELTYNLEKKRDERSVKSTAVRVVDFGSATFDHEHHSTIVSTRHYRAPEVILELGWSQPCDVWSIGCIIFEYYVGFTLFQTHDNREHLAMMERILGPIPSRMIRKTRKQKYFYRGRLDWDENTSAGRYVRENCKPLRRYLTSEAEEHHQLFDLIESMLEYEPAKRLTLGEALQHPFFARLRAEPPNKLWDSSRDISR
Chain of Proto-oncogene tyrosine-protein kinase ROS (Homo sapiens) (P08922 whole entry): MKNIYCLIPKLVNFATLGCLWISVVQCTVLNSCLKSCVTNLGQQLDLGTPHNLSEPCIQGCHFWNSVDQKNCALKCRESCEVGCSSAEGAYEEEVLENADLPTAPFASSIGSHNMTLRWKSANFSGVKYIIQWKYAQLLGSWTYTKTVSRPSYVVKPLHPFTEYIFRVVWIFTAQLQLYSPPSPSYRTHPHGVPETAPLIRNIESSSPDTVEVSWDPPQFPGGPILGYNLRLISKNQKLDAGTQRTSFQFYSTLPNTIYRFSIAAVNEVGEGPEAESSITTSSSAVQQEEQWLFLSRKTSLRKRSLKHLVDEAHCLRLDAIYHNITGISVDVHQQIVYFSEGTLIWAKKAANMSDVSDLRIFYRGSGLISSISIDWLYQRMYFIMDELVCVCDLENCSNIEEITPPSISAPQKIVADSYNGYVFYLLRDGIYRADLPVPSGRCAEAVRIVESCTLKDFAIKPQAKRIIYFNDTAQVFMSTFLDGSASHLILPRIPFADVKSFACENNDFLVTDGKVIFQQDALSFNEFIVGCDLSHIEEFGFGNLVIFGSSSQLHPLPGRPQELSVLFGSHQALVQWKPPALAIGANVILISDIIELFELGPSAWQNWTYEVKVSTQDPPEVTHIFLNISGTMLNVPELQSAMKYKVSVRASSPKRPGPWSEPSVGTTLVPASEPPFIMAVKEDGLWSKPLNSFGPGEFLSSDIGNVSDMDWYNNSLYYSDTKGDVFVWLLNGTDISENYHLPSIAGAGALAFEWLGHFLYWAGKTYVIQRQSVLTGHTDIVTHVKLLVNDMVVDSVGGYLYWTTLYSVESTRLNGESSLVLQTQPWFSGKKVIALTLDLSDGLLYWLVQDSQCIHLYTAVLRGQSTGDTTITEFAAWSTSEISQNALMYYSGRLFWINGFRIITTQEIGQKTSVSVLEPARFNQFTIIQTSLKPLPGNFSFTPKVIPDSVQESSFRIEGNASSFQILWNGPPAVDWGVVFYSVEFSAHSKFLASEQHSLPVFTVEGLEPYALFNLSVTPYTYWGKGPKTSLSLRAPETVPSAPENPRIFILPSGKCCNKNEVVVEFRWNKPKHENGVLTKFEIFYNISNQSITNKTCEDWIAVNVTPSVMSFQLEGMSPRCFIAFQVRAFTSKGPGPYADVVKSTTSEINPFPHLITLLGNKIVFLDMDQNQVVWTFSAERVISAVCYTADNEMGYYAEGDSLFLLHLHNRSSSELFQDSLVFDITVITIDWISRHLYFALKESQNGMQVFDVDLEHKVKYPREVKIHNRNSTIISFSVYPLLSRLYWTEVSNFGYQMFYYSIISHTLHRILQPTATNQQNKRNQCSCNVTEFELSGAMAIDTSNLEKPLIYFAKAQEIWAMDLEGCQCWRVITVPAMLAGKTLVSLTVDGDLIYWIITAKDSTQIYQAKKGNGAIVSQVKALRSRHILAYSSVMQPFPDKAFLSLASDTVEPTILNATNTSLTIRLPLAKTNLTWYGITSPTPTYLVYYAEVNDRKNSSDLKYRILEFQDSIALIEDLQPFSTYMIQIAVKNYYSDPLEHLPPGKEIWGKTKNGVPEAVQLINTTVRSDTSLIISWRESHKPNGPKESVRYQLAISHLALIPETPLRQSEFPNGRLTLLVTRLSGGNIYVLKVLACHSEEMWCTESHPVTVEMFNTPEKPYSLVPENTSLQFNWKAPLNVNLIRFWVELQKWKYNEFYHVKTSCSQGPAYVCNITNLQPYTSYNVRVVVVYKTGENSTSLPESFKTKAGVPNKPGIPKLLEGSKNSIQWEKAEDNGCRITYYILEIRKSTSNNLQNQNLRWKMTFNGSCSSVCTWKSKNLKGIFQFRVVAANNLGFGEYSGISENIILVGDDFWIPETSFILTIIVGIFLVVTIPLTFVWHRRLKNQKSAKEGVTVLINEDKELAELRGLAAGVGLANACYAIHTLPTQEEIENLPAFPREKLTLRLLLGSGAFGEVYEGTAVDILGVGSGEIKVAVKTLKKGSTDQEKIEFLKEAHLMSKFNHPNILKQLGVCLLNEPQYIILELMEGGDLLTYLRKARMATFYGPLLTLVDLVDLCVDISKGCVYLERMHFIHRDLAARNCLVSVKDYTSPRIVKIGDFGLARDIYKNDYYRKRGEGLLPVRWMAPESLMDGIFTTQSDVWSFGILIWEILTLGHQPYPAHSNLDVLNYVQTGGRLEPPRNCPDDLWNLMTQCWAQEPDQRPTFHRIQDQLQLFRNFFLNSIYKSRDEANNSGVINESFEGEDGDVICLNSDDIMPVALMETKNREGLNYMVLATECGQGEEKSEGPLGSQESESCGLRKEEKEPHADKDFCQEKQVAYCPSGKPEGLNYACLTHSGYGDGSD
Chain of Protein-tyrosine kinase 6 (Homo sapiens) (Q13882 whole entry, looked up): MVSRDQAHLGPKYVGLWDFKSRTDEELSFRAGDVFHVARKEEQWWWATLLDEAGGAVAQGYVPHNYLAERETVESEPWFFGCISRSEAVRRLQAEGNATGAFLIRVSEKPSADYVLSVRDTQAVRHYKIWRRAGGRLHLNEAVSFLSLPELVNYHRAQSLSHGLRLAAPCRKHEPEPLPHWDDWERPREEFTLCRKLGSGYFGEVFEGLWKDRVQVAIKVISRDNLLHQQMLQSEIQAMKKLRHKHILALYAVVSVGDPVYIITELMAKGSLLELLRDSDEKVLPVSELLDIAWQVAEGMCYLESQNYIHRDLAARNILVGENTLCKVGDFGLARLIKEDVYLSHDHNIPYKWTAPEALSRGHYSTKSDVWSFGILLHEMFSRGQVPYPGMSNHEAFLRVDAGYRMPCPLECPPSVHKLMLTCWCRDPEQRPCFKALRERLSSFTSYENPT
Chain of Glycogen synthase kinase-3 beta (Homo sapiens) (P49841 whole entry, looked up): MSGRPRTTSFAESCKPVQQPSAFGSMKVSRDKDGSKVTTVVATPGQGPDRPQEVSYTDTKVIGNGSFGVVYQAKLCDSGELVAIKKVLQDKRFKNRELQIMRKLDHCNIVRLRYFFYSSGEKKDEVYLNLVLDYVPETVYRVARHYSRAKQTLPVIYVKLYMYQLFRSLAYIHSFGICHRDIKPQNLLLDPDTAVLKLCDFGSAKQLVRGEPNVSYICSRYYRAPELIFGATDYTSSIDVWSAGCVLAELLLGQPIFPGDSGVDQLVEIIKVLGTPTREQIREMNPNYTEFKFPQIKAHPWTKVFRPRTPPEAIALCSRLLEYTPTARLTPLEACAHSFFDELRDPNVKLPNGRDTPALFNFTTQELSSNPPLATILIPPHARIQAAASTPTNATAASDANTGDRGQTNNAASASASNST

In the case of `O=C1Nc2ncccc2/C1=C1/Nc2ncccc2C1=O`, the Activity [1] is reported as 102%, the Activity [2] is reported as 102% and the GI50 [3] is reported as 2260 nM. The Activity [4] was 114%, the Activity [5] was 79% and the Activity [6] was 100%. The GI50 [7] was 2020 nM, the Activity [8] was 81% and the Activity [9] was 119%. The Activity [10] was 21.66%, the Activity [11] was 80% and the Activity [12] was 95%. It also gave an Activity [13] of 106%, a GI50 [14] of 1410 nM and a GI50 [15] of 432 nM. The Activity [16] was 85%, the Activity [17] was 136% and the Activity [18] was 126%. For the same compound, the Activity [19] was 63%, the Activity [20] was 100% and the Activity [21] was 61%. The Activity [22] was 120%, the Activity [23] was 105% and the Activity [24] was 110%. It also gave an Activity [25] of 94%, an Activity [26] of 116% and an Activity [27] of 0.16%. It also gave a GI50 [28] of 257 nM, a GI50 [29] of 1900 nM and an Activity [30] of 108%. It also gave an Activity [31] of 101%, an Activity [32] of 122% and an Activity [33] of 116%.
